# Arbovirus anti = antivirals against arbovirus infection, primary screen, cell-based, full library, 10K replicate subset. arbovirus infection cell-based antiviral screen. inhibition, % at 10 µM. hit rate 0.37% among 200,000. AID 1251, 2008; in the data active = inhibition above about 30%
# ABCB1 block = ABCB1 efflux pump inhibitors, primary screen, cell-based, multiplex, flow cytometry, ABCG2 counter-screen; ATP-dependent translocase ABCB1 (Homo sapiens), P08183; CCRF-Adr cells, JC-1 efflux; inhibition, % at 6.6 µM; hit rate 0.067% among 190,000; AID 1326, 2008; in the data active = inhibition above about 40%;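 also: 0% = vehicle and 100% = reference inhibitor; higher value means more JC-1 retained so stronger ABCB1 efflux block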
# Rad51 HR inh = human RAD51 strand exchange inhibitors, primary screen, biochemical, fluorescence; DNA repair protein RAD51 homolog 1 (Homo sapiens), Q06609; hRad51 DNA strand exchange, fluorescence dequenching; inhibition, % at 10 µM; hit rate 0.085% among 200,000;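 active = inhibition above 40% at the single screening dose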;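 also: 0% = DMSO control wells and 100% = blanks with heterologous ssDNA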
#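 System: human Rad51 nucleoprotein filaments preassembled on unlabelled ssDNA. Reagent: labelled 47-mer dsDNA for strand exchange. Schedule: 30-min compound preincubation and 15-min exchange, both room temperature. Measured by: FRET fluorescence dequenching, excitation 485 nm, emission 520 nm. Read-out: Fluorescence-based percent inhibition, control- and blank-normalised. Benchmarks: plate controls and plate blanks.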
# ABCG2 inh = ABCG2 efflux pump inhibitors, primary screen, multiplex with ABCB1, IgMXP3 cells, flow cytometry; Broad substrate specificity ATP-binding cassette transporter ABCG2 (Homo sapiens), Q9UNQ0; JC-1 efflux; inhibition, % at 6.6 µM; hit rate 0.1% among 190,000; AID 1325, 2008;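 active = inhibition above 80%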;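 also: 0% = DMSO and 100% = nicardipine control wells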
# Target sequence (Q9UNQ0 whole entry, looked up): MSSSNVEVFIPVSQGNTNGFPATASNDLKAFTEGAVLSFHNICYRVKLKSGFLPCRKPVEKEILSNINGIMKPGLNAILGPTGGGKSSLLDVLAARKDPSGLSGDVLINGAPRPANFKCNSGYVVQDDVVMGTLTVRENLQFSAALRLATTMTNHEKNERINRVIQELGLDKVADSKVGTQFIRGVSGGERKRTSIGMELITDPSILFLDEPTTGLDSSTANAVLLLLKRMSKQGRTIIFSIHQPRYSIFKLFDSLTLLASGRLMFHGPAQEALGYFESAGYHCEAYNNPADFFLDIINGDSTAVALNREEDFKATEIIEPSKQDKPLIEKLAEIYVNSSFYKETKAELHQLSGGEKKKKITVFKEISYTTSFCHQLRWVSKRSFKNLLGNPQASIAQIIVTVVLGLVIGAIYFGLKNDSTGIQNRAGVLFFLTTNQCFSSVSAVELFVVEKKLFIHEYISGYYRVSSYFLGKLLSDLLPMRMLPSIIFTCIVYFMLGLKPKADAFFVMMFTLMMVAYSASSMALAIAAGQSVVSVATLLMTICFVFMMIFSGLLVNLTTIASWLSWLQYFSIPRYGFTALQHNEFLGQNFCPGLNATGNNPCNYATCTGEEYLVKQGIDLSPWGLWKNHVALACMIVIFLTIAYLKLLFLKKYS
#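 Read-out basis: Efflux inhibition in percent versus controls | Test system: ABCG2 IgMXP3 and barcoded ABCB1 CCRF-Adr cell mix | Quantity: 3 million cells/mL in well | Schedule: 10 min at 25 °C | Control set: Nicardipine as high control, DMSO as low control | Reagent: JC-1 as fluorescent efflux pump substrate | Signal: Flow cytometry of retained JC-1 fluorescence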
# MDM2 E3 inh = MDM2-luciferase reporter signal enhancers, primary screen, MDM2 E3 ligase inhibitor project, cell-based, luminescence, 1536-well; E3 ubiquitin-protein ligase Mdm2 (Homo sapiens), Q00987; hit rate 0.11% among 210,000; signal enhancement, % at 5 µM; cell-based MDM2 ubiquitination luciferase reporter, 2 h; 0 = plate control, 100 = twice control, blank-subtracted;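 active = signal enhancement of 30% or more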;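 also: luminescence tracks abundance of the self-degrading MDM2-luciferase fusion protein; higher signal means inhibition of MDM2 E3 ligase activity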
#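 Material: Stable MDM2–luciferase fusion reporter cells | Amount: 2000 cells seeded into each well | Dosing: One concentration, 5 µM, with 0.2% DMSO | Incubation: 4 h cell settling then 2 h compound exposure, 37 °C | Measured by: Luciferase luminescence | Read-out basis: % enhancement relative to plate controls after blank subtraction | Benchmarks: Control and blank well means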
# ABCB1 single pt = ABCB1 efflux pump inhibitors, confirmation, cell-based, single point, ABCG2 counter-screen | shares compounds with ABCG2 inh | inhibition, % at 6.6 µM | hit rate 7% among 270 | CCRF-Adr cells, JC-1 efflux, flow cytometry;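 active = inhibition of pump activity above 50%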;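 also: 0% = DMSO and 100% = nicardipine full pump inhibition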
# ABCG2 single pt = ABCG2 efflux pump inhibitors, confirmation, single point, IgMXP3 cells, ABCB1 counter-screen paired; shares compounds with ABCG2 inh; JC-1 efflux, flow cytometry; inhibition, % at 6.6 µM; hit rate 6% among 270;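 active = inhibition above 50%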;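 also: 0% = DMSO wells and 100% = nicardipine pump inhibitor wells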
# IgMXP3 fluor = compound autofluorescence in ABCG2-expressing IgMXP3 cells, confirmation, artefact control for ABC transporter inhibitor project, cell-based, 488/530 nm, flow cytometry | shares compounds with ABCG2 inh | compound autofluorescence 488/530 nm; active compounds read high | fluorescence at 6.6 µM | hit rate 30% among 270 | AID 1480, 2009;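 active = fluorescence in ABCG2-expressing cells above the plate's control-well mean plus 3 SD, cut at about 15 in these data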;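 also: median cell fluorescence with compound minus that of DMSO-treated control cells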
# CCRF-Adr fluor = compound autofluorescence in ABCB1-expressing CCRF-Adr cells, confirmation, artefact control for ABC transporter inhibitor project, cell-based, 488/530 nm, flow cytometry | compound autofluorescence 488/530 nm; active compounds read high | fluorescence at 6.6 µM | hit rate 30% among 270 | shares compounds with ABCG2 inh | AID 1483, 2009;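 active = fluorescence beyond the plate control mean plus 3 SD, with a fluorescence-to-maximum score over 2, cut at about 25 in these data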
# Starred values were filed as active, the others as inactive; i = inactive; . = no result shown. A selection: hits, their analogues and other compounds. The true share with any hit is near 0.62%.
SMILES,Arbovirus anti,ABCB1 block,Rad51 HR inh,ABCG2 inh,MDM2 E3 inh,ABCB1 single pt,ABCG2 single pt,IgMXP3 fluor,CCRF-Adr fluor
O=C1NCCc2c1[nH]c1ccc([N+](=O)[O-])cc21,2.4,0.2,8.8,19.7,-11.7,.,.,.,.
CCOC(=O)c1sc(Nc2nc3cc4c(cc3s2)OCO4)cc1C,-6.3,195.0*,-3.0,175.3*,-3.4,2.2,15.6,-1.59,-2.24
CCOC(=O)/C(C#N)=C\c1cc(C)n(-c2ccccc2)c1C,-0.3,3.8,-6.6,80.8*,-9.3,4.0,26.1,-1.24,-2.09
Cc1ccc(S(=O)(=O)Nc2nc3ccccc3nc2NCc2ccco2)cc1,3.5,0.6,-4.7,0.8,-9.6,.,.,.,.
c1ccc(CSc2nc3ccccc3[nH]2)cc1,.,.,6.3,.,-28.1,.,.,.,.
Nn1c(Cc2cccc3ccccc23)nnc1SCc1ccc(Cl)c(Cl)c1,5.2,66.5*,22.3,81.7*,1.5,1.0,17.4,0.36,-1.94
Cc1cc(C)nc(-n2nc(C)c3c(C(F)(F)F)cc(=O)[nH]c32)n1,-4.1,3.5,-1.9,72.3,-2.8,-0.2,32.5,3.56,7.16
CC(C)(C)c1ccc(NC(=O)c2c(F)cccc2Cl)cc1,.,.,-1.1,.,-2.6,.,.,.,.
CN(C)c1nc(OCCNC(=O)COc2ccc(Cl)cc2Cl)nc(N(C)C)n1,8.1,61.1*,-6.4,28.0,0.3,36.9,40.8,-2.29,-5.09
CS(=O)(=O)N(CC(=O)Nc1ccc(S(=O)(=O)N2CCCC2)cc1)c1ccccc1,2.9,-0.2,0.7,-0.4,-10.6,.,.,.,.
COC(=O)c1ccc(C(C(=O)NC2CCCCC2)N(Cc2ccccc2)C(=O)Cc2cccs2)cc1 (configuration not stated),2.5,48.4*,7.1,45.1,-8.0,26.1,27.2,-2.39,-4.54
CCCCN1C(=O)/C(=C/C=C2\Oc3ccccc3N2CC)SC1=S,-6.4,39.5,i,89.2*,2.2,23.2,10.9,162*,423*
CCCN(CCC)CCNc1c(N2CCN(C(=O)OCC)CC2)c(=O)c1=O,-1.1,0.1,-1.6,0.1,-19.1,.,.,.,.
Nc1nc(NCCCN2CCOCC2)nc(Nc2ccccc2F)c1[N+](=O)[O-],.,.,8.6,.,-22.9,.,.,.,.
Cc1ccc(NC(=O)COc2ncnc3cc([N+](=O)[O-])ccc23)cc1S(=O)(=O)N1CCOCC1,.,.,-13.1,.,-1.8,.,.,.,.
c1ccc(CN2CCN(c3nc(-c4ccccn4)nc4ccccc34)CC2)cc1,-12.5,48.0*,-1.2,32.7,-15.8,37.3,18.8,2.06,12.8
Cc1cccc(OCCSCc2nc3ccccc3[nH]2)c1,9.2,1.2,-5.0,4.8,3.1,.,.,.,.
COc1ccccc1Nc1nc2nonc2nc1N1CCCCC1C (configuration not stated),-7.5,11.8,6.3,87.0*,-8.1,18.7,28.8,30.3*,-0.79
CN(CCCOc1ccccc1Br)Cc1ccccc1,-8.3,56.1*,6.4,0.0,-8.2,-5.5,-8.7,112*,25.5*
Cc1c(Cl)c([N+](=O)[O-])nn1CCCC(=O)Nc1cc(Oc2ccccc2)cc([N+](=O)[O-])c1,-9.7,1.9,25.3,84.9*,-15.1,18.3,31.2,-0.99,-1.79
Cn1nnnc1SC1CC(=O)N(c2ccccc2)C1=O (configuration not stated),0.8,-0.2,.,1.1,.,.,.,.,.
CC(C)S(=O)(=O)C/C(N)=N/OC(=O)c1cc(Cl)cc(Cl)c1,.,.,1.7,.,-17.5,.,.,.,.
COc1ccc(C(=O)Nc2sc(C)c(C)c2CN2CC(C)OC(C)C2)cc1 (configuration not stated),-4.7,-0.6,-10.1,-6.2,-4.3,.,.,.,.
COCCn1c(C)cc(C(=O)CSc2nc(C)cc(C)c2C#N)c1C,-4.3,2.6,-2.4,97.2*,0.7,7.0,29.0,24.2*,19.1
CCN(CC)S(=O)(=O)c1cc(C)ccc1SC,-2.0,0.0,3.2,2.6,-34.2,.,.,.,.
C[C@H](NC(=O)c1nc[nH]c1C(=O)N[C@@H](CCCCNC(=O)OC(C)(C)C)C(=O)OC(C)(C)C)c1ccccc1,.,.,2.4,.,3.1,.,.,.,.
Nc1c(C(=O)C2CC2)sc2nc(-c3cccs3)cc(C(F)(F)F)c12,-11.8,42.3*,i,35.3,-20.5,-87.5,-7.2,92.2*,271*
O=C(O)c1nn2cc(CCO)cnc2c1Cl,6.0,0.0,1.3,0.5,22.2,.,.,.,.

# Screening results from PubChem BioAssay.
